Data on 13 compounds can be found in PubChem BioAssay.

Activity calls are given as the source filed them.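 The calls were made as follows, unless noted: active = inhibition at or above 50% relative to wild type and mutant plate controls; inactive = inhibition below 50%.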

Broadly, the inhibition is the change of the read-out against control, counted positive when it falls.

A short description of assay [1]: inhibitors of TNFa-induced NFkB p65 translocation, primary screen, imaging, HUVEC, MLSMR starter and 10KST1 sets (AID 438;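 active = inhibition above 20% together with a positive visual image hit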;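 also: compound added about 3h40 before a 20 min TNFalpha stimulation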;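 as to inhibition: signal is the nuclear over cytoplasmic p65 intensity ratio per well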). Conditions: HUVEC TNFa-induced p65 nuclear translocation; cell count: measured here: nuclei count (cytotoxicity indicator), at 2.08 µM; inhibition: at 2 µM, stronger effect = higher value, 0% TNFa-plus-vehicle, 100% no-TNFa wells.
The nature of assay [2]: endothelial E-selectin expression blockers – imaging, HUVEC, immunofluorescence, MLSMR starter and 10KST1 sets, primary screen (AID 487;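 active = visually confirmed hit in the image check and inhibition above 20%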;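 as to inhibition: signal is fraction of cell area covered by stained E-selectin grains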;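 as to nuclei count: 100% = median nuclei count of all wells on the same plate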). Conditions: HUVEC TNFalpha-induced E-selectin immunofluorescence imaging, at 2 µM; inhibition: stronger effect = higher value; nuclei count: measured here: cell number, toxicity.
Assay [3] can be described thus: Primary imaging screen for DUSP6 inhibitors that restore phospho-Erk in transfected HeLa cells, chemical complementation (AID 609;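 active = compounds giving at least 50% inhibition in the cell-based MKP-3 phosphatase rescue imaging test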;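 as to inhibition: phospho-Erk level distribution per well compared with pooled transfected vehicle control wells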). Conditions: HeLa MKP-3 transfected, phospho-Erk imaging KS statistic, at 10 µM, cells stimulated with TPA for 15 min.
Assay [4] deals with Dual specificity protein phosphatase 6 (Homo sapiens) (UniProt Q16828). The assay is described as above. Conditions: HeLa MKP-3 transfected, phospho-Erk imaging KS statistic; at 10 µM; stronger effect = higher value; cells stimulated with TPA for 15 min.
Assay [5] has as its target Voltage-gated potassium channel subunit beta-2 (Rattus norvegicus) (UniProt P62483). Put plainly: inhibitors of rat Kvbeta2 reductase activity – biochemical, NADPH fluorescence, primary screen (AID 622;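 active = fluorescence slope higher than the sample average by over 3 SD, cut at about -0.22 in these data, passing the limit was not always enough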;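 also: slope of raw intensity against log time taken from 70 to 1610 s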). The conditions noted are these: recombinant KvBeta, 4-cyanobenzaldehyde reduction, at 10 µM, stronger effect = higher value.
Assay [6] shares this target. The assay can be described thus: enhancers of rat Kvbeta2 NADPH turnover – biochemical, NADPH fluorescence, primary screen (AID 623;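 active = NADPH fluorescence slope more negative than the mean of all samples by about 3 SD, 99.7% confidence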;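 also: fluorescence intensity change per second fitted from 20 to 320 s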). The conditions noted are these: Recombinant KvBeta, NADPH fluorescence decrease slope, 10 min; at 10 µM; stronger effect = lower value.
For assay [7], the target named is Muscarinic acetylcholine receptor M4 (Homo sapiens) (UniProt P08173). The assay can be described thus: M4-linked GIRK flux change, two-sided – cell-based, HEK293 M4/GIRK, thallium flux, BTC-AM, M4 allosteric agonist project, primary screen (AID 625;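 active = fluorescence slope after compound addition differing from the mean of all tested samples at 99.7% confidence, mostly higher but some lower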;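 also: thallium influx through GIRK channels coupled to M4 in HEK293 cells with BTC-AM dye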). The conditions noted are these: at 10 µM, actives lie on both sides. In a few lines: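 System: HEK293 cells with M4 receptor and GIRK channels | Incubation: Cells overnight at 37 °C, BTC-AM loading 1 h, reads 2 min total | Technique: Kinetic BTC-AM fluorescence sampled at 1 Hz, 10 s pre-addition baseline | Measure: Post-addition slope, 15–24 s, of baseline-normalized fluorescence | Control set: Carbachol positive, DMSO negative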

Assay [8] can be described thus: inhibitors of larval lipid processing in zebrafish, primary screen, whole organism, PED6 fluorescence, gall bladder and intestine (AID 686;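 active = a full or partial loss of lipid-probe fluorescence in the fish gall bladder, intestine or both, judged by eye; inactive = no fluorescence loss, or compound toxic to the fish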;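 also: larvae 5 to 7 days old with five fish per well; signal comes from phospholipase A2 cleavage of quenched PED6 carried via bile; overnight exposure to compound and PED6 before scoring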). Conditions: Zebrafish larvae PED6 lipid processing, fluorescence scoring; screened at 20 µM (by protocol). The procedure, abridged: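 Test system – live zebrafish larvae aged 5-7 days, whole organism · Buffer or medium – E3 fish medium · Reagent – quenched phospholipase substrate PED6, 100 nM final, ingested by larvae · Doses – 20 µM single dose · Incubation – overnight compound and PED6 incubation · Technique – visual fluorescence microscopy scoring of gall bladder, gut · Read-out basis – visual per-well fluorescence inhibition score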

Assay [9] in a line: loss of swimming-algae plug formation – whole organism, Chlamydomonas reinhardtii, WT vs cilia-less mutant, absorbance, 96-well, primary screen (AID 463189).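 Also: 0% = wild type cc124 cells in DMSO and 100% = ciliumless bld1 mutant cells.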 The conditions noted are these: Chlamydomonas reinhardtii gravitaxis, OD600 absorbance, 2 days; at 10 µM; stronger effect = higher value.
Where [10] appears, read: measured here: cell density z-score.
Where [11] appears, read: measured here: nuclear c-Myc green intensity z-score.
[12] abbreviates: measured here: nuclear pErk red intensity z-score, stronger effect = higher value.

Dual specificity protein phosphatase 6 (Homo sapiens), sequence (Q16828 whole entry, looked up): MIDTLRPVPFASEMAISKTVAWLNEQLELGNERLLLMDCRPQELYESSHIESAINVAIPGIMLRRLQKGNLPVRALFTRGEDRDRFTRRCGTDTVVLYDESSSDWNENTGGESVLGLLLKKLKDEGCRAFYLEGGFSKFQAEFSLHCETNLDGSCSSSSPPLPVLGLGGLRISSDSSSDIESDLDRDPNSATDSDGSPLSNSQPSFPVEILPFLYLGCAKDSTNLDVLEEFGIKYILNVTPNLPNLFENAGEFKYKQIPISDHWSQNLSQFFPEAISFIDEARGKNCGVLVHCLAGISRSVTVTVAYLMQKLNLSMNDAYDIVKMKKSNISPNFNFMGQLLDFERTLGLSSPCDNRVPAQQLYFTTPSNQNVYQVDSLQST
Voltage-gated potassium channel subunit beta-2 (Rattus norvegicus), sequence (P62483 whole entry, looked up): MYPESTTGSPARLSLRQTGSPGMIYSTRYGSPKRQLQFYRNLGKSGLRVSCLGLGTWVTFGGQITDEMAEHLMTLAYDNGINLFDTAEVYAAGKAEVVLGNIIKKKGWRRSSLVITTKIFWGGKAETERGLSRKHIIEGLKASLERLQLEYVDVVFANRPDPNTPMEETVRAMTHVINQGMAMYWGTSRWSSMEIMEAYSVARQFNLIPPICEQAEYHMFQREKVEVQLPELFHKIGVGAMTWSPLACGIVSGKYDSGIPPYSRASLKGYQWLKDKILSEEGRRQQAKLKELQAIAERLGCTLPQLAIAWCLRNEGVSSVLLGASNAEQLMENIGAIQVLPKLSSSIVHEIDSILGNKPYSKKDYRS
Muscarinic acetylcholine receptor M4 (Homo sapiens), sequence (P08173 whole entry, looked up): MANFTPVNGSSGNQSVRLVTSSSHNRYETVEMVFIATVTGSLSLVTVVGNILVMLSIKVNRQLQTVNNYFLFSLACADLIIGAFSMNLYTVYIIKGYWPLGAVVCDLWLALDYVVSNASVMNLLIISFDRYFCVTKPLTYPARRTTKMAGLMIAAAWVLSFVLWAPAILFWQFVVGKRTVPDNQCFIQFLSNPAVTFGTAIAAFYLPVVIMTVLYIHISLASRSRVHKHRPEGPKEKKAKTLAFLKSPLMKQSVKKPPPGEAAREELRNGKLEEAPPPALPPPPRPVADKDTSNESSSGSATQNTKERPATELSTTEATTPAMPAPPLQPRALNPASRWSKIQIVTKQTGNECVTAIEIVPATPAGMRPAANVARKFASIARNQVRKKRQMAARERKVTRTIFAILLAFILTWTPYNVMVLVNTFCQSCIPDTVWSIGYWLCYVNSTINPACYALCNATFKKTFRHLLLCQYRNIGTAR

Regarding `CCCC(C)n1[nH]c(=O)cc1N` (centres undefined), the cell count in [1] came to 395. For the same compound, the inhibition was -2.2% (inactive) in assay [1], -101% (inactive) in assay [2], 30.7% (inactive) in assay [4] and 27.7% (inactive) in [9]. Further, the nuclei count in assay [2] was 137%. Further, the z-score in assay [3] (setting [10]) was 1.2; in assay [3] (setting [11]), -1.78; in [3] (setting [12]), -0.211. The fluorescence slope in assay [5] is -0.46 (inactive); in assay [7] it was 0.00418 (inactive). In addition, in [6], the NADPH fluorescence slope was -0.000101 (inactive). Moreover, in [8], the result was inactive.

Consider `COc1cccc(Cn2c(NCc3ccco3)nc3c2c(=O)n(C)c(=O)n3C)c1`, for which the cell count in assay [1] amounted to 704. The inhibition was -6.1% (inactive) in assay [1], -198% (inactive) in assay [2], 27.8% (inactive) in [4] and 0.377% (inactive) in assay [9]. For the same compound, in assay [2], the nuclei count stood at 180%. Also, the z-score was found to be 0.733 in assay [3] (setting [10]), 0.0104 in assay [3] (setting [11]) and 0.0373 in assay [3] (setting [12]). In addition, the values for the fluorescence slope in assay [5] and in assay [7] were -0.476 (inactive) and 0.00767 (inactive), respectively. Moreover, the NADPH fluorescence slope in assay [6] is -0.000112 (inactive). Further, the result in [8] was inactive.

As to `CCCCOC(=O)c1[nH]c(C)c(C(=O)OC)c1C`, in assay [1], the cell count was 604. The inhibition in [1] is -7.5% (inactive); in assay [2], 50.3% (inactive); in [4] it was 37% (inactive); in assay [9], 90.5% (active). The same compound gave a nuclei count in [2] of 98.7%. For the same compound, the z-score in assay [3] (setting [10]) is 0.82; in [3] (setting [11]), -1.07; in [3] (setting [12]), -0.474. In addition, the fluorescence slope in assay [5] was -0.481 (inactive); in [7], 0.00588 (inactive). In assay [6], the NADPH fluorescence slope is -1.9e-05 (inactive). In [8], the compound was classed as inactive.

Regarding `COc1ccc2[nH]cc(C(=O)CN(C)CCc3ccc(OC)c(OC)c3)c2c1`, the cell count in assay [1] worked out at 516. Further, the inhibition in assay [1] is -15.4% (inactive); in assay [2] it was -59.5% (inactive); in assay [4], -14.6% (inactive); in assay [9], -1.18% (inactive). In [2], this compound had a nuclei count of 137%. In addition, the z-score in [3] (setting [10]) is 0.922; in assay [3] (setting [11]), -0.876; in assay [3] (setting [12]), 1.1. Also, the fluorescence slope is -0.476 (inactive) in [5] and 0.00394 (inactive) in [7]. Also, the NADPH fluorescence slope in [6] is -7.3e-05 (inactive). For the same compound, the compound was called inactive in assay [8].

As to `COc1cccc(OC)c1C(=O)Nc1nc2ccc(S(C)(=O)=O)cc2s1`, the cell count in assay [1] was 388. For the same compound, the inhibition in assay [1] was -2.4% (inactive); in assay [2] it was -8.7% (inactive); in [4] it was 6.04% (inactive); in assay [9], 19.4% (inactive). Further, the nuclei count in assay [2] was 109%. Further, the z-score in [3] (setting [10]) is 0.854; in assay [3] (setting [11]), 0.658; in assay [3] (setting [12]), -1.02. Moreover, the fluorescence slope in assay [5] was -0.409 (inactive); in [7], 0.00408 (inactive). For the same compound, the NADPH fluorescence slope in assay [6] is -1e-05 (inactive). Moreover, the compound was called inactive in [8].

As to `CCc1nc(N2CCN(C(=O)c3ccccc3)CC2)c(C#N)c2c1COC(C)(C)C2`, the cell count in assay [1] is 548. The inhibition in [1] was 2% (inactive); in assay [2] it was -77.4% (inactive); in assay [4], 3.42% (inactive); in assay [9], 5.51% (inactive). The nuclei count in [2] was 113%. The z-score is -0.584 in [3] (setting [10]), 0.135 in assay [3] (setting [11]) and 0.894 in assay [3] (setting [12]). The figures for the fluorescence slope in assay [5] and in [7] were -0.474 (inactive) and 0.00455 (inactive), respectively. Also, the NADPH fluorescence slope in assay [6] was 6.5e-05 (inactive). In assay [8], the call was inactive.

Consider `Cc1nn(CC(N)=O)c(=O)c2ccccc12`, for which the cell count in [1] was 579. Besides, the inhibition in assay [1] was -2.9% (inactive); in assay [2], -62.8% (inactive); in [4] it was 10.9% (inactive); in [9], -4.61% (inactive). The same compound returned a nuclei count in [2] of 142%. Also, the z-score is 2.22 in assay [3] (setting [10]), -0.838 in [3] (setting [11]) and 0.00121 in [3] (setting [12]). Moreover, the values for the fluorescence slope in [5] and in assay [7] were -0.485 (inactive) and 0.00427 (inactive), respectively. Further, the NADPH fluorescence slope in assay [6] was -0.00011 (inactive). Moreover, in [8], the result was inactive.

With `CN(CCOC(=O)c1ccc2c(c1)OCCO2)Cc1ccccc1`, the cell count in assay [1] is 661. The inhibition in assay [1] was -16.5% (inactive); in assay [2] it was -9.5% (inactive); in assay [4], 5.35% (inactive); in assay [9], 69.7% (active). In assay [2], this compound registered a nuclei count of 184%. Besides, the z-score was 0.691 in [3] (setting [10]), -0.671 in assay [3] (setting [11]) and 1.4 in assay [3] (setting [12]). Moreover, the fluorescence slope is -0.472 (inactive) in assay [5] and 0.00763 (inactive) in [7]. Moreover, the NADPH fluorescence slope in [6] is -0.000111 (inactive). The call in assay [8] was inactive.

As to `CCCCSc1nc(O)c(C2OC(=O)c3c2ccc(OC)c3OC)c(=O)n1C` (centres undefined), in [1], the cell count was determined as 559. For the same compound, the inhibition was 1.9% (inactive) in assay [1], 57.7% (active) in assay [2], 9.91% (inactive) in assay [4] and 32.4% (inactive) in assay [9]. The nuclei count in assay [2] stood at 95.8%. The results for the z-score in assay [3] (setting [10]), in assay [3] (setting [11]) and in assay [3] (setting [12]) were -2.21, -0.0853 and 0.751, respectively. Further, the fluorescence slope is -0.372 (inactive) in assay [5] and 0.00535 (inactive) in [7]. Besides, the NADPH fluorescence slope in assay [6] was -2.3e-05 (inactive). In assay [8], the call was inactive.

Regarding `COc1ccccc1-n1c(N)c(C(=O)NCC2CCCO2)c2nc3ccccc3nc21` (centres undefined), the cell count in assay [1] was found to be 630. The inhibition in assay [1] is -11.8% (inactive); in assay [2], -49.3% (inactive); in assay [4] it was 14.7% (inactive); in [9], 19.9% (inactive). The nuclei count in [2] was found to be 160%. The results for the z-score in assay [3] (setting [10]), in assay [3] (setting [11]) and in [3] (setting [12]) were 1.5, -1.96 and 0.209, respectively. In addition, the fluorescence slope is -0.0437 (inactive) in [5] and 0.00576 (inactive) in [7]. The NADPH fluorescence slope in assay [6] is 2e-05 (inactive). Also, the outcome in assay [8] was inactive.

Turning to `Nc1ccc2oc(-c3ccccc3Cl)nc2c1`, the cell count in [1] was determined as 644. Further, the inhibition in assay [1] is -0.2% (inactive); in assay [2] it was 7.8% (inactive); in assay [4], -7.67% (inactive); in [9], 26.6% (inactive). The compound further had a nuclei count in [2] of 145%. Besides, the values for the z-score in assay [3] (setting [10]), in assay [3] (setting [11]) and in assay [3] (setting [12]) were 0.0664, -0.553 and -0.135, respectively. In addition, the fluorescence slope is -0.136 (inactive) in assay [5] and 0.00466 (inactive) in [7]. Besides, the NADPH fluorescence slope in [6] was -5.7e-05 (inactive). For the same compound, the outcome in assay [8] was inactive.

Regarding `CCOC(=O)N1CCN(C2OC(=O)c3ccccc32)CC1` (centres undefined), in assay [1], the cell count was 380. Further, the inhibition is 0.8% (inactive) in assay [1], -125% (inactive) in [2], 24.4% (inactive) in [4] and 14% (inactive) in [9]. Moreover, the nuclei count in assay [2] was determined as 146%. In addition, the z-score was -0.546 in assay [3] (setting [10]), -0.533 in [3] (setting [11]) and -0.506 in assay [3] (setting [12]). Besides, the fluorescence slope is -0.459 (inactive) in assay [5] and 0.00469 (inactive) in [7]. Moreover, the NADPH fluorescence slope in assay [6] is -0.000295 (inactive). The outcome in assay [8] was “inactive; toxic”.

Regarding `Cn1c(N2CCN(c3ccccn3)CC2)nc2c1c(=O)n(Cc1ccccc1Cl)c(=O)n2C`, the cell count in assay [1] was 738. Moreover, the inhibition in assay [1] was 4.2% (inactive); in assay [2], -56.1% (inactive); in assay [4] it was 13.9% (inactive); in assay [9] it was 5.36% (inactive). The nuclei count in assay [2] stood at 177%. Also, the z-score in assay [3] (setting [10]) is -0.827; in assay [3] (setting [11]) it was -0.0696; in assay [3] (setting [12]), 1.36. Besides, the values for the fluorescence slope in assay [5] and in assay [7] were -0.465 (inactive) and 0.00667 (inactive), respectively. Further, the NADPH fluorescence slope in assay [6] was -0.000144 (inactive). Further, the compound was called inactive in assay [8].
